Measurements collected from several papers.
Each line is one published result; the experiments were not run side by side.
Target: Tyrosine-protein kinase Lyn (LYN, Homo sapiens, UniProt P07948)

SMILES	test	setting	remaining binding [%]
O=C(NCc1ncc(C(F)(F)F)cc1Cl)c1ccc2c(c1)C1(CCS(=O)(=O)CC1)[C@H](C1CC1)N2S(=O)(=O)c1ccc(F)cc1	cell-free assay, competition with immobilised ligand	1 µM	100
O=C(Nc1c[nH]nc1C(=O)NC1CCNCC1)c1cc(F)cc(F)c1	binding, competition with immobilised ligand	1 µM	100
CCS(=O)(=O)c1cc2cc(C[C@@](O)(CC(C)(C)c3ccc(F)cc3C(N)=O)C(F)(F)F)[nH]c2cn1	cell-free assay, competition with immobilised ligand	1 µM	100
O=C(c1ccc(Nc2ncc(Cl)c(-c3ccc(Cl)s3)n2)cc1)N1CCC(N2CCCC2)CC1	binding, competition with immobilised ligand	1 µM	87
F[C@@H]1CCN(c2nccc(-c3cnn4ncccc34)n2)C1	binding	1 µM	87
FC(F)(F)Oc1cccc(-c2cnc3ccc(-c4ccncc4)nn23)c1	cell-free assay, competition with immobilised ligand	5 µM	93
CC1=C(C#N)C(c2ccc3c(c2)c(NC(=O)c2ccccc2C)nn3C)C(C#N)=C(C)N1	cell-free assay, competition with immobilised ligand	1 µM	89
O=C(NCCCN1CCOCC1)c1ccc(Nc2nccc(-c3cc4ccccc4s3)n2)cc1	binding, competition with immobilised ligand	1 µM	94
Cc1ccc(-n2nc(C(C)(C)C)cc2NC(=O)Nc2ccc(-n3c(N)c(C(N)=O)c4nc5ccccc5nc43)cc2)cc1	cell-free assay, competition with immobilised ligand	1 µM	0.85
CN(C)c1nccc(-c2cnc3ncccn23)n1	binding	1 µM	100
COc1cnc(Nc2cccc(S(N)(=O)=O)c2)nc1N1CCN(c2ccccc2)C(=O)C1	binding, competition with immobilised ligand	1 µM	100
C[C@H]1CCN(c2nccc(-c3cnn4ncccc34)n2)C1	binding	1 µM	64
CNC(=O)[C@@H]1CC[C@@H](n2c(-c3ccc4cnccc4c3)nc3ccc(C(=O)NCc4cccc(C(N)=O)c4)cc32)C1	binding, competition with immobilised ligand	1 µM	95
CN(c1nccc(-c2cnn3ncccc23)n1)C1CC1	binding	1 µM	86
COc1ncc2cc3ccccc3nc2c1C#N	cell-free assay, competition with immobilised ligand	5 µM	94
CO[C@@H](C)c1c(Nc2ccc([C@@H](N(C)C(=O)C3CCS(=O)(=O)CC3)C(F)(F)F)cc2)cnc2cc(Cl)nn12	cell-free assay, competition with immobilised ligand	1 µM	97
CC1CCCN1c1nccc(-c2cnn3ncccc23)n1 (stereo not drawn)	binding	1 µM	84
CCC(=O)N[C@@H]1CC[C@H](C(=O)N(C)c2ccc(-c3nc4ccccc4o3)cc2)C1	cell-free assay, competition with immobilised ligand	1 µM	92
c1cncc(-c2cccc(Nc3nccc(NC4CCCCC4)n3)c2)c1	binding, competition with immobilised ligand	10 µM	48
CNC(=O)Nc1ccc2c(c1)[C@@]1(CC2)OC(=O)N(CC(=O)N(Cc2ccc(F)cc2)[C@@H](C)C(F)(F)F)C1=O	cell-free assay, competition with immobilised ligand	1 µM	100
COc1ccnn2ncc(-c3ccnc(N(C)C)n3)c12	binding	1 µM	100
COc1cc(-c2cn(C3CCc4c(F)cccc4N(CC(F)(F)F)C3=O)nn2)ccc1-n1cnc(C)c1 (stereo not drawn)	cell-free assay, competition with immobilised ligand	1 µM	100
O=C(c1ccc(Nc2ncc(Cl)c(-c3cc4ccccc4s3)n2)cc1)N1CCC(N2CCCC2)CC1	binding, competition with immobilised ligand	1 µM	83
N[C@H]1CCN(c2nccc(-c3cnn4ncccc34)n2)C1	binding	1 µM	99
